# Results of several laboratories.
# Action: inhibitor
# rep main protease: Replicase polyprotein 1ab, main protease (rep, Severe acute respiratory syndrome coronavirus 2, UniProt P0DTD1)
# rep papain-like protease: Replicase polyprotein 1ab, papain-like protease (rep, Severe acute respiratory syndrome coronavirus 2, UniProt P0DTD1)
SMILES,target,test,test system,setting,inhibition
Oc1cc(O)c2c(c1)OC(c1ccc(O)c(O)c1)C(O)C2 (centres unmarked),rep main protease,enzyme activity,,20 µM,22.6%
COCOc1cc(C)cc2c1C(=O)C=CC2=O,rep main protease,enzyme activity,,0.1 µM,3%
Cc1c(-c2cnccn2)ssc1=S,rep main protease,enzyme activity,,20 µM,97.6%
O=C(CCc1ccccc1)Nc1ccc2c(c1)C(=O)OC2,rep main protease,enzyme activity,,20 µM,-0.804%
O=C(O)c1cc(O)c2c(c1)C([C@@H]1c3cc(C(=O)O)cc(O)c3C(=O)c3c(O[C@H]4O[C@H](CO)[C@@H](O)[C@H](O)[C@H]4O)cccc31)c1cccc(O[C@H]3O[C@H](CO)[C@@H](O)[C@H](O)[C@H]3O)c1C2=O (some centres unmarked),rep main protease,enzyme activity,,20 µM,103%
CC[C@H](NC(=O)OCc1ccccc1)C(=O)N[C@H](C(=O)N[C@@H](Cc1ccccc1)C(=O)N(C)N(C#N)CCC(N)=O)C(C)(C)C,rep main protease,"enzyme activity, fluorescence",,"50 µM, pH 7.2",100%
O=C(NCc1ccccn1)Nc1csc2ccccc12,rep main protease,enzyme activity,,20 µM,-3.23%
Cc1cccn2c(=O)c3cc(C(=O)Nc4ccc(N(C)C)cc4)n(C)c3nc12,rep main protease,enzyme activity,,10 µM,8.7%
N#CSc1cc(SC#N)c(N)nc1N,rep main protease,enzyme activity,,20 µM,98.8%
O=C1C=CC(=O)c2ccccc21,rep main protease,enzyme activity,,1 µM,90.5%
Clc1nc2ccccc2cc1/C=N\c1ccc(Br)nc1,rep papain-like protease,enzyme activity,,10 µM,3.5%
C[C@@H]1O[C@@H](O[C@@H]2[C@@H](O)[C@H](OCCc3ccc(O)c(O)c3)O[C@H](CO)[C@H]2OC(=O)/C=C/c2ccc(O)c(O)c2)[C@H](O)[C@H](O)[C@H]1O,rep papain-like protease,enzyme activity,,50 µM,15.6%
Cc1cc(NC(=O)c2cc3c(=O)n4cccc(C)c4nc3n2C)ccc1Br,rep main protease,enzyme activity,,1 µM,14%
COc1ccc(OC)c2c1C(=O)C=CC2=O,rep main protease,enzyme activity,,10 µM,78.5%
CC[C@H](NC(=O)OCc1ccccc1)C(=O)N[C@H](C(=O)N[C@@H](CC(C)C)C(=O)N(C)N(C#N)CCC(N)=O)C(C)(C)C,rep main protease,"enzyme activity, fluorescence",,"50 µM, pH 7.2",100%
COc1cc(C)cc2c1C(=O)C=CC2=O,rep main protease,enzyme activity,,10 µM,90.4%
Cc1ccc(NC(=O)c2cc3c(=O)n4cccc(C)c4nc3n2C)cc1Cl,rep main protease,enzyme activity,,1 µM,6.4%
O=C(O)[C@H]1O[C@@H](Oc2cc3oc(-c4ccccc4)cc(=O)c3c(O)c2O)[C@H](O)[C@@H](O)[C@@H]1O,rep main protease,enzyme activity,,10 µM,68.9%
Cn1c(C(=O)Nc2ccc(Cl)cc2)cc2c(=O)n3ccccc3nc21,rep main protease,enzyme activity,,10 µM,14%
Cc1ccc2nc(Cl)c(/C=N/NC(=O)c3ccncc3)cc2c1,rep papain-like protease,enzyme activity,,100 µM,38.4%
Oc1ccc(/C=C/c2cc(O)cc(O)c2)cc1,rep main protease,"enzyme activity, FRET",,"10 µM, 10 min",> 50%
COc1cc(O)cc(/C=C/c2ccc(O)cc2)c1,rep main protease,enzyme activity,,20 µM,38.1%
O=c1c(O)c(-c2ccccc2)oc2cc(O)cc(O)c12,rep main protease,"enzyme activity, FRET",,"10 µM, 10 min",25 to 50%
CCOC(=O)C(Cc1c[nH]c2ccccc12)NC(=O)CCC(=O)Nc1ccc(S(N)(=O)=O)cc1 (centres unmarked),rep main protease,enzyme activity,,100 µg/mL,0%
O=c1c(O)c(-c2cc(O)c(O)c(O)c2)oc2cc(O)ccc12,rep main protease,enzyme activity,,20 µM,94.9%
COc1cccc2c1C(=O)C(C(C)=O)=CC2=O,rep main protease,enzyme activity,,1 µM,94.3%
O=c1cc(-c2ccc(O)cc2)oc2cc(O)c(O)c(O)c12,rep main protease,enzyme activity,,10 µM,90.7%
O=C(Oc1cncc(Br)c1)c1cccc2[nH]ccc12,rep main protease,"enzyme activity, fluorescence",,"10 µM, pH 7.2",100%
COC(=O)C1=CO[C@@H](O[C@@H]2O[C@H](CO)[C@@H](O)[C@H](O)[C@H]2O)[C@@H]2[C@@H](C)[C@@H](O)C[C@H]12,rep papain-like protease,enzyme activity,,50 µM,-1.7%
CCC(=O)Oc1cccc2c1C(=O)C=CC2=O,rep main protease,enzyme activity,,0.1 µM,35%
CC(=O)Nc1ccc(-c2cnc(/N=C\c3cc4ccccc4nc3Cl)s2)cc1,rep papain-like protease,enzyme activity,,100 µM,97.2%
O=C(NC[C@H](NC(=O)c1cn[nH]c1-c1ccccn1)c1ccc2ccccc2c1)c1cn[nH]c1,rep main protease,enzyme activity,,5 µM,10.7%
CCc1ccc(NC(=O)c2cc3c(=O)n4ccccc4nc3n2C)cc1,rep main protease,enzyme activity,,1 µM,11%
COc1cc(C[C@@H](C)[C@@H](C)Cc2ccc(O)c(OC)c2)ccc1O,rep main protease,"enzyme activity, FRET",,8 µM,45%
c1cc(CN2CCCNCCNCCCNCC2)ccc1CN1CCCNCCNCCCNCC1,rep main protease,enzyme activity in cells,HEK-293T,20 µM,-0.49%
Cc1ncc(/C=C\C(=O)NC[C@@H]2CC3(CCC3)CN2C(=O)[C@@H]2CC(=O)NC(=O)N2)c(=O)[nH]1,rep main protease,enzyme activity,,5 µM,16.1%
O=[N+]([O-])c1cccc(-c2nc(O)c3ccccc3n2)c1,rep main protease,enzyme activity,,20 µM,22.3%
COc1c(O)cc(O)c2c(=O)cc(-c3ccccc3)oc12,rep papain-like protease,enzyme activity,,50 µM,52%
C=C1C(=O)OC2C1C(O)CC1(C)C(O)CCC(C=O)C21 (centres unmarked),rep main protease,enzyme activity,,20 µM,-62%
NC(=O)c1ccc(/C=C/C(=O)N2CCC[C@@]3(CCN(C(=O)[C@@H]4CC(=O)NC(=O)N4)C3)C2)cc1,rep main protease,enzyme activity,,5 µM,14.7%
COc1cc(/C=C/C(=O)CC(=O)/C=C/c2ccc(O)c(OC)c2)ccc1O,rep main protease,"enzyme activity, FRET",,"10 µM, 10 min",> 50%
